In PubChem BioAssay AID624121 (Johns Hopkins Ion Channel Center, 2012) one finds inhibition data, which are given here for 1 molecule.

For the assay, the target named is Potassium channel subfamily K member 9 (Homo sapiens) (UniProt Q9NPC2). Kind of assay: blockade of KCNK9 potassium currents – cell-based, manual electrophysiology, SAR follow-up (AID 624121). The note with it: HEK293 KCNK9 stable, whole-cell patch clamp current; at 1 µM; stronger effect = higher value. In short, it runs like this:
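Measure: percent current inhibition at -20 mV versus current in 5 mM K+ bath. Test system: inducible KCNK9-expressing HEK293 cell line. Doses: one dose, 1 µM. Signal: whole-cell patch clamp current at -20 mV. Timing: induction 16–24 h pre-recording, 30 s ramp interval.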

Chain of Potassium channel subfamily K member 9 (Homo sapiens) (Q9NPC2 whole entry, looked up): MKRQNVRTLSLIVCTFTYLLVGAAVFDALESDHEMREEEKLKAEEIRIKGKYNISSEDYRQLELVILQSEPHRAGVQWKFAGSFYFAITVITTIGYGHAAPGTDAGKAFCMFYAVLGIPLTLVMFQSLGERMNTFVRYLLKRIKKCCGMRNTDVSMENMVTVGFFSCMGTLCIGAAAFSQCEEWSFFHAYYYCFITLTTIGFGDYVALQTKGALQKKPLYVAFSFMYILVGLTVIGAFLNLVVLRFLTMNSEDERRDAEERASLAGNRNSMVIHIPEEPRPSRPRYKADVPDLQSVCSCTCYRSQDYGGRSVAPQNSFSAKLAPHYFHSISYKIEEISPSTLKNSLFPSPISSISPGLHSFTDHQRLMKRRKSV

For the molecule `C[C@@H]([C@@H]1CC2CC[C@H]1C2)n1c(-c2ccco2)n[nH]c1=S`, the inhibition was 55.2%.
